# Assay results published in ChEMBL document CHEMBL1122039, “Design of more potent and selective antagonists of the antidiuretic responses to arginine-vasopressin devoid of antidiuretic agonism” (J Med Chem, 1982).
# Numbered stars: 1 amine (or outer) side, 2 acyl side, 3 side chain; on linkers, the order of the positions; unused ones are H or OH. Bridge positions count the residues as written; N and C are the ends. Peptide text beside a SMILES is read from it. X1 = O=C(CC1(S[*:2])CCCCC1)[*:1]
# Legend:
# [1] = species: Rattus norvegicus; assay: Antivasopressor activity in rats.; type: functional, organism-based; details: read-out: pA2 (converted)
# Method in brief: (§1)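 Intravenous vasopressor assay in phenoxybenzamine-treated rats under urethane anesthesia, with the USP posterior pituitary standard as agonist. Antagonist given at a high and a low dose.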
# [2] = species: Rattus norvegicus; assay: In vitro anti-oxytocic activity in rat uterus (no Mg2+); type: functional; details: read-out: pA2 (converted)
# [3] = species: Rattus norvegicus; assay: Effective dose required for anti-oxytocic activity in rat uterus; type: functional
# [4] = species: Rattus norvegicus; assay: In vitro anti-oxytocic activity in rat uterus (0.5 mM Mg2+); type: functional; details: read-out: pA2 (converted)
# [5] = ED ratio (anti-oxytocic ED/antiantidiuretic ED) of the compound; type: functional, Urine
# [6] = Selectivity ratio for antioxyticic potency to antidiuretic potency; type: functional, Urine
# [7] = system: Rattus norvegicus; assay: In vivo anti-oxytocic activity in rat uterus; type: functional, organism-based; details: read-out: pA2 (converted)
# [8] = species: Rattus norvegicus; assay: Antiantidiuretic activity in rats.; type: functional, organism-based; details: Urine, read-out: pA2 (converted)
# Method in brief: (§2)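 Antidiuretic assay in rats under ethanol anesthesia. Antagonist given at two doses, a high and a low one. The USP posterior pituitary standard was injected 20 min later, or 10 min later for non-agonist analogues.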
# [9] = Selectivity ratio for anti-vasopressor potency to antidiuretic potency; type: functional, Urine
# [10] = ED ratio (anti-vasopressor ED/antiantidiuretic ED) of the compound; type: functional, Urine
# [11] = species: Rattus norvegicus; assay: Effective dose required for anti-vasopressor activity in phenoxybenzamine-treated rats under urethane anesthesia; type: functional; method in brief: as §1
# [12] = species: Rattus norvegicus; assay: Effective dose required for antiantidiuretic activity in rats.; type: functional, Urine; method in brief: as §2
Structure (SMILES),Kb [1] [nM],Kb [2] [nM],Effective dose [3] [nM/kg],Kb [4] [nM],ED ratio [5],Selectivity [6],Kb [7] [nM],Kb [8] [nM],Selectivity [9],ED ratio [10],Effective dose [11] [nM/kg],Effective dose [12] [nM/kg]
CC(C)[C@@H]1NC(=O)[C@H](Cc2ccccc2)NC(=O)[C@@H](Cc2ccc(O)cc2)NC(=O)CC2(CCCCC2)SSC[C@@H](C(=O)N2CCC[C@H]2C(=O)N[C@@H](CCCN=C(N)N)C(=O)NCC(N)=O)NC(=O)[C@H](CC(N)=O)NC1=O,3.89,7.76,6.9,16.6,3.1,1,97.7,30.9,1,0.13,–,–
CC[C@@H](C)[C@H]1NC(=O)CC2(CCCCC2)SSC[C@@H](C(=O)N2CCC[C@H]2C(=O)N[C@@H](CCCN=C(N)N)C(=O)NCC(N)=O)NC(=O)[C@H](CC(N)=O)NC(=O)[C@H](C(C)C)NC(=O)[C@H](Cc2ccccc2)NC1=O,115,10.5,44,–,–,–,617,10.5,–,–,8.2,0.7
CC(C)[C@@H]1NC(=O)[C@H](Cc2ccccc2)NC(=O)[C@@H](Cc2ccccc2)NC(=O)CC2(CCCCC2)SSC[C@@H](C(=O)N2CCC[C@H]2C(=O)N[C@@H](CCCN=C(N)N)C(=O)NCC(N)=O)NC(=O)[C@H](CC(N)=O)NC1=O,8.71,–,8.9,–,–,–,120,8.51,–,–,0.58,0.67
CC(C)[C@@H]1NC(=O)[C@H](Cc2ccccc2)NC(=O)[C@@H](Cc2ccc(O)cc2)NC(=O)CC2(CCCCC2)SSC[C@@H](C(=O)N2CCC[C@H]2C(=O)N[C@H](CCCN=C(N)N)C(=O)NCC(N)=O)NC(=O)[C@H](CC(N)=O)NC1=O,8.91,10.2,8.1,16.6,–,–,117,93.3,–,–,0.6,6.3
CC(C)[C@@H]1NC(=O)[C@H](Cc2ccccc2)NC(=O)[C@@H](CCCN=C(N)N)NC(=O)CC2(CCCCC2)SSC[C@@H](C(=O)N2CCC[C@H]2C(=O)N[C@@H](CCCN=C(N)N)C(=O)NCC(N)=O)NC(=O)[C@H](CC(N)=O)NC1=O,3980,> 10000,–,–,–,–,–,> 1260,–,–,~260,>90
CC(C)[C@@H]1NC(=O)[C@H](Cc2ccccc2)NC(=O)[C@@H](C)NC(=O)CC2(CCCCC2)SSC[C@@H](C(=O)N2CCC[C@H]2C(=O)N[C@@H](CCCN=C(N)N)C(=O)NCC(N)=O)NC(=O)[C@H](CC(N)=O)NC1=O,1620,692,–,9770,–,–,–,–,–,–,177,–
CC(C)[C@@H]1NC(=O)[C@H](Cc2ccccc2)NC(=O)[C@@H](C(C)C)NC(=O)CC2(CCCCC2)SSC[C@@H](C(=O)N2CCC[C@H]2C(=O)N[C@@H](CCCN=C(N)N)C(=O)NCC(N)=O)NC(=O)[C@H](CC(N)=O)NC1=O,389,12.6,220,129,96,31,3240,33.1,92,12,27,2.3
CC(C)C[C@H]1NC(=O)CC2(CCCCC2)SSC[C@@H](C(=O)N2CCC[C@H]2C(=O)N[C@@H](CCCN=C(N)N)C(=O)NCC(N)=O)NC(=O)[C@H](CC(N)=O)NC(=O)[C@H](C(C)C)NC(=O)[C@H](Cc2ccccc2)NC1=O,355,47.9,61,41.7,51,16,891,16.2,170,22,26,1.2
CC(C)[C@@H]1NC(=O)[C@H](Cc2ccccc2)NC(=O)[C@H](Cc2ccc(O)cc2)NC(=O)CC2(CCCCC2)SSC[C@@H](C(=O)N2CCC[C@H]2C(=O)N[C@@H](CCCN=C(N)N)C(=O)NCC(N)=O)NC(=O)[C@H](CC(N)=O)NC1=O,10.7,45.7,26,49,–,–,339,–,–,–,–,–
CC(C)[C@@H]1NC(=O)[C@H](Cc2ccccc2)NC(=O)CNC(=O)CC2(CCCCC2)SSC[C@@H](C(=O)N2CCC[C@H]2C(=O)N[C@@H](CCCN=C(N)N)C(=O)NCC(N)=O)NC(=O)[C@H](CC(N)=O)NC1=O (GFVNCPRG-NH2; linker N-5 via X1),–,2880,–,> 20000,–,–,–,–,–,–,–,–
